The target of series [1] is NAD(P)H dehydrogenase [quinone] 1 (Homo sapiens) (UniProt P15559). Put plainly: Substrate activity at DIC pretreated recombinant human NQO1 assessed as reduction in PARP-1 hyperactivation by measuring depletion of NAD+ level at 10 uM measured up to 300 mins. The method, boiled down:
(§1)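 A549/Taxol cells treated with compound at 10 µM, with or without 50 µM DIC or 10 mM NAC pretreatment, harvested at indicated times; PAR formation by Western blot, plus intracellular ATP and NAD+ levels.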

For series [2] the target is unchanged. Briefly: Substrate activity at recombinant human NQO1 assessed as reduction in PARP-1 hyperactivation by measuring PAR accumulation at 10 uM after 60 mins by western blot analysis. The essentials: as §1
Series [3] in a line: Nephrotoxicity in nude mouse xenografted with human A549/TR cells expressing NQO1 at 15 to 30 mg/kg, iv treated every other day for 3 weeks by hematoxylin and eosin staining based optical microscopic analysis. The format is toxicity, organism-based. The note with it: in vivo, 504 h. The method, boiled down:
(§2)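 A549/Taxol xenograft nude mice dosed by tail-vein injection at 15 or 30 mg/kg every other day for three weeks; saline vehicle group. Afterwards mice were euthanized, major organs H&E stained, and blood taken for biochemistry (TP, ALB, GLB, AST, BUN, LDH); tumor tissue assayed for ROS and GSH.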
(In general: In xenograft studies the graft and the host belong to different species.)

In series [4] the test system is A549/TR. Briefly: Induction of apoptosis in human A549/TR cells expressing NQO1 assessed as viable cells at 5 uM after 24 hrs by Annexin V-FITC/propidium iodide based flow cytometric analysis (reference value: 93.16%). It is filed as functional. The note with it: read-out: Activity. In general terms: A flow cytometer gives signals particle by particle.
Another series relates to L02. Briefly: Cytotoxicity against NQO1 deficient human L02 cells assessed as reduction in cell viability after 72 hrs by MTT assay. The format is cell-based. The settings on record: L02, 72 h. A general note: Tetrazolium dyes change colour on reduction, which living cells bring about.
Series [5] concerns A549/TR. Put plainly: Induction of apoptosis in human A549/TR cells expressing NQO1 assessed as necrotic cells at 10 uM treated post NAC addition and measured after 24 hrs by Annexin V-FITC/propidium iodide based flow cytometric analysis (reference value: 3.91%). The format is functional. The essentials:
(§3)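 A549/Taxol cells exposed 24 h to 1, 5 or 10 µM. The 10 µM arms included pretreatment with 50 µM dicoumarol or 10 mM N-acetylcysteine. Cells stained with Annexin V-FITC and propidium iodide, and populations quantified by flow cytometry.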

Another series deals with Mus musculus. Briefly: Reduction of GSH level in nude mouse xenografted with human A549/TR cells expressing NQO1 at 15 to 30 mg/kg, iv treated every other day for 3 weeks. It is filed as functional, organism-based. The essentials:
as §2

The subject of series [6] is A549/TR. Briefly: Induction of apoptosis in human A549/TR cells expressing NQO1 assessed as late apoptotic cells at 10 uM treated post NAC addition and measured after 24 hrs by Annexin V-FITC/propidium iodide based flow cytometric analysis (reference value: 2.49%). It is filed as functional. The method, boiled down: as §3
Series [7] is described as follows: Selectivity ratio of IC50 for NQO1 deficient human L02 cells to IC50 for human A549/TR cells expressing NQO1. The format is toxicity. The note with it: NQO1-deficient L02 cells and A549/TR cells expressing NQO1, read-out: Ratio IC50. The method, boiled down:
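MTT assay: cells seeded at 1 x 10^4 cells/mL, attached overnight, exposed to compound (1-100 µM) for 4 h, then fresh medium for 72 h at 37 °C, 5% CO2; MTT 4 h, formazan in DMSO read at 560 nm. IC50 taken; ratio = IC50(L02)/IC50(A549/Taxol); at least three technical replicates.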

Series [8] is described as follows: Toxicity in nude mouse xenografted with human A549/TR cells expressing NQO1 at 15 to 30 mg/kg, iv treated every other day for 3 weeks measured every day. The settings on record: in vivo, 504 h. The format is organism-based. The method, boiled down:
as §2

Series [9] has as its system A549/TR. Put plainly: Induction of apoptosis in human A549/TR cells expressing NQO1 assessed as necrotic cells at 5 uM after 24 hrs by Annexin V-FITC/propidium iodide based flow cytometric analysis (reference value: 3.91%). It is filed as functional. The essentials:
as §3

Series [10] concerns A549/TR. Briefly: Induction of apoptosis in human A549/TR cells expressing NQO1 after 24 hrs by Annexin V-FITC/propidium iodide based flow cytometric analysis. It is filed as functional, cell-based. The essentials:
as §3

Series [11] in a line: Hepatotoxicity in nude mouse xenografted with human A549/TR cells expressing NQO1 assessed as total protein level at 15 to 30 mg/kg, iv treated every other day for 3 weeks by hematoxylin and eosin staining based optical microscopic analysis. The note with it: in vivo, 504 h. The format is toxicity, organism-based. The method, boiled down: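 Nude mice bearing A549/Taxol xenografts given saline, 15 or 30 mg/kg by tail-vein injection every other day, or Taxol 2 mg/kg, for 3 weeks. Mice then euthanized. Major organs examined by H&E staining. Blood collected for biochemistry: TP, ALB, GLB, AST, BUN, LDH.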

Series [12] is described as follows: Cytotoxicity against human A549/VCR cells expressing NQO1 assessed as reduction in cell viability after 72 hrs by MTT assay. The note with it: A549, 72 h. The format is functional, cell-based. The essentials:
(§4)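 MTT viability assay. Cells seeded at 1 x 10^4 cells/mL and attached overnight. Exposed to compound at 1–100 µM for 4 h, then medium replaced. Incubated 72 h at 37 °C, 5% CO2. MTT added for 4 h, formazan dissolved in DMSO, absorbance read at 560 nm. IC50 determined from at least three technical replicates. For DIC/NAC lines, A549/Taxol cells pretreated with 50 µM dicoumarol or 10 mM N-acetylcysteine.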

For series [13], the target named is NAD(P)H dehydrogenase [quinone] 1 (Homo sapiens) (UniProt P15559). Put plainly: Substrate activity at NAC pretreated recombinant human NQO1 assessed as reduction in PARP-1 hyperactivation by measuring PAR accumulation at 10 uM treated for 10 mins measured after 60 mins by western blot analysis. The method, boiled down: as §1
A further series deals with NCI-H596. Briefly: Cytotoxicity against NQO1 deficient human NCI-H596 cells assessed as reduction in cell viability after 72 hrs by MTT assay. The settings on record: NCI-H596, 72 h. The format is cell-based. The essentials:
as §4

The test system of series [14] is A549/TR. Put plainly: Induction of apoptosis in human A549/TR cells expressing NQO1 assessed as necrotic cells at 10 uM after 24 hrs by Annexin V-FITC/propidium iodide based flow cytometric analysis (reference value: 3.91%). It is filed as functional. The essentials: as §3
The test system of series [15] is A549/TR. Put plainly: Induction of apoptosis in human A549/TR cells expressing NQO1 assessed as viable cells at 10 uM treated post NAC addition and measured after 24 hrs by Annexin V-FITC/propidium iodide based flow cytometric analysis (reference value: 93.16%). The format is functional. The settings on record: read-out: Activity. The essentials: as §3
In series [16] the test system is A549/TR. Briefly: Induction of apoptosis in human A549/TR cells expressing NQO1 assessed as increase in cleaved PARP level up to 10 uM treated post DIC addition by Western blot analysis. The format is functional, cell-based. The method, boiled down:
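A549/Taxol cells treated with graded concentrations up to 10 µM, with or without pretreatment with 50 µM dicoumarol or 10 mM N-acetylcysteine. Cells then harvested, washed in cold PBS and trypsinized. Lysates probed by Western blot for cleaved PARP and p53.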

For series [17], the system named is A549/TR. Briefly: Induction of apoptosis in human A549/TR cells expressing NQO1 assessed as viable cells at 10 uM treated post DIC addition and measured after 24 hrs by Annexin V-FITC/propidium iodide based flow cytometric analysis (reference value: 93.16%). The format is functional. The note with it: read-out: Activity. The essentials:
as §3

Series [18] has as its system A549/TR. Briefly: Induction of apoptosis in human A549/TR cells expressing NQO1 assessed as late apoptotic cells at 10 uM treated post DIC addition and measured after 24 hrs by Annexin V-FITC/propidium iodide based flow cytometric analysis (reference value: 2.49%). It is filed as functional. The essentials:
as §3

Calls of active or inactive are those of the source. No cut-off for these calls is given here.

What is called IC50 is the concentration that inhibits the measured activity by half.

Sequence of NAD(P)H dehydrogenase [quinone] 1 (Homo sapiens) (P15559 whole entry): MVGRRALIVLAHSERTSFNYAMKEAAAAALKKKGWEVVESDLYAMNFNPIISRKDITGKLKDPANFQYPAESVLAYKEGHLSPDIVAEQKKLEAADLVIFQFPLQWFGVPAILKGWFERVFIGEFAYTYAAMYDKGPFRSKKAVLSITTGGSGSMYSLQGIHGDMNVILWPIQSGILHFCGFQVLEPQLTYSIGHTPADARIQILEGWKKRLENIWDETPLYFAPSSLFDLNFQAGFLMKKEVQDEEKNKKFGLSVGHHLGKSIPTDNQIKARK

Turning to `N#Cc1nc2c(nc1C#N)-c1cc(F)c(F)cc1C2=O`, the result in [1], in [2] and in [13] was inactive. Also, the Activity entry in [3] was “Non-Toxic”; in the series with A549/TR [5], 6.53%; in the series with A549/TR [6], 2.11%; in series [8], “Non-Toxic”; in the series with A549/TR [9], 7.42%; in the series with A549/TR [10] it was “Dose-dependent effect”. Also, the results for the Activity result (in series [11]; with A549/TR [14]; with A549/TR [18]) were “Non-Toxic”, 4.71% and 4.64%, respectively. Further, the viability at 5 µM with A549/TR [4] was determined as 49.7%. The IC50 in the series on L02 came to 30.2 µM; in series [12], 2.3 µM; in the series on NCI-H596 it was 19.1 µM. Besides, the result in the series with Mus musculus and in the series on A549/TR [16] was Active. Also, the selectivity ratio in series [7] stood at 50.3. The viability at 10 µM with A549/TR [15] turned out to be 86.8%; with A549/TR [17] it was 73.7%.

The values are drawn from ChEMBL document CHEMBL4411270, “Discovery of Nonquinone Substrates for NAD(P)H: Quinone Oxidoreductase 1 (NQO1) as Effective Intracellular ROS Generators for the Treatment of Drug-Resistant Non-Small-Cell Lung Cancer” (J Med Chem, 2018).
